Reference: ChEMBL document CHEMBL1139309, “Novel fluorinated pseudopeptides as proteasome inhibitors” (Bioorg Med Chem Lett, 2009)
Calls of active or inactive are those of the source. The rule behind the calls is not given here.

Legend:
[1] = species: Oryctolagus cuniculus; assay: (§1) Inhibition of chymotrypsin-like activity of rabbit 20S proteasome
In short: (§2)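 Rabbit 20S proteasome was run at 37 °C, pH 7.5, for 45 min, with and without compound (0.1–200 µM). Fluorogenic substrates were Suc-LLVY-AMC for chymotrypsin-like activity and Z-LLE-βNA for post-acid activity. Buffer was 20 mM Tris, 1 mM DTT, 10% glycerol and 0.02% (w/v) SDS. IC50 or % inhibition at 100 µM is the mean of three experiments.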

[2] = (§3) Inhibition of post-acid activity of rabbit 20S proteasome; design: species or system Oryctolagus cuniculus; in short: as §2
[3] = species: Oryctolagus cuniculus; assay: (§4) Inhibition of trypsin-like activity of rabbit 20S proteasome
In short: (§5)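 Trypsin-like activity of rabbit 20S proteasome was followed by Boc-LRR-AMC hydrolysis over 45 min at 37 °C, with and without compound (0.1–200 µM). Buffer was pH 7.5 20 mM Tris, 1 mM DTT and 10% glycerol, with no SDS. Values are IC50 or % inhibition at 100 µM, as means of three experiments.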

[4] = as §1; design: species or system Oryctolagus cuniculus; in short: as §2
[5] = species: Oryctolagus cuniculus; assay: Inhibition of trypsin-like activity of rabbit 20S proteasome at 100 uM; in short: as §5
[6] = biological target: Cathepsin B (Homo sapiens) (UniProt P07858); assay: Inhibition of CTSB
In short: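 Cathepsin B was assayed at 37 °C using Z-RR-AMC substrate in 352 mM KH2PO4 (pH 6), 48 mM NaHPO4, 1 mM EDTA and 1 mM DTT.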

[7] = biological target: T1, Calpain-1 catalytic subunit (Homo sapiens) (UniProt P07384); assay: Inhibition of calpain 1
T1 sequence (whole entry): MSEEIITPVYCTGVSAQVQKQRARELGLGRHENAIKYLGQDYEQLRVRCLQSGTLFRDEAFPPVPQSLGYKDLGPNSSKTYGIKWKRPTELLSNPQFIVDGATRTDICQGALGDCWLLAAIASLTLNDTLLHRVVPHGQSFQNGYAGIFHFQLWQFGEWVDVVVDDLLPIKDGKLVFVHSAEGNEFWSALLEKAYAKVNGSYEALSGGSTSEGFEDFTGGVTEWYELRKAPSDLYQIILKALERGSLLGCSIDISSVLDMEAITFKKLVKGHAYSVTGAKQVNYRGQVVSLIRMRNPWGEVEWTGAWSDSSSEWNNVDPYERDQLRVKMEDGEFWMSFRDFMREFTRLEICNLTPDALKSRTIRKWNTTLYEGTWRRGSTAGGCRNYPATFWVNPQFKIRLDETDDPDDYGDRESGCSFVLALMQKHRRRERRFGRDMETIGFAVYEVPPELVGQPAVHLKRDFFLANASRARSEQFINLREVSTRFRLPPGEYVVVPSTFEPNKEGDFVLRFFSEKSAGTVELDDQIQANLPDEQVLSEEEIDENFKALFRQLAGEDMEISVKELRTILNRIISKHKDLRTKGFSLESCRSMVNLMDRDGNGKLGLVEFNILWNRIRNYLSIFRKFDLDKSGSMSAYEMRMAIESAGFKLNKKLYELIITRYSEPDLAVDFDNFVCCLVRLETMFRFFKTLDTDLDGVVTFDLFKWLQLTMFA
In short: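 Purified calpain I was assayed at 37 °C with Suc-LLVY-AMC substrate in 50 mM Tris–HCl (pH 7.2), 10 mM DTT and 2 mM CaCl2.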

[8] = species: Oryctolagus cuniculus; assay: as §3; in short: as §2
[9] = as §4; design: species or system Oryctolagus cuniculus; in short: as §5
[10] = system: HeLa; assay: Inhibition of chymotrypsin-like activity of 20S proteasome in human HeLa cells at 50 uM after 1.5 hrs by chemiluminescent assay

Row | SMILES | Activity [1] | IC50 [2] | Activity [3] | IC50 [4] | inhibition [5] | Activity [6] | Activity [7] | Activity [8] | IC50 [9] | inhibition [10]
1 | COC(=O)[C@H](Cc1ccccc1)NC(=O)CC(NNC(=O)[C@H](CCCCN)NC(=O)OC(C)(C)C)C(F)(F)F (mixture of isomers) | – | 6 µM | – | 32 µM | 30% | inactive | inactive | – | – | –
2 | COC(=O)[C@H](Cc1ccccc1)NC(=O)CC(NNC(=O)[C@@H](N)CCCCNC(=O)OCc1ccccc1)C(F)(F)F (mixture of isomers) | – | – | – | 5.9 µM | – | inactive | inactive | inactive | 4.4 µM | –
3 | COC(=O)[C@H](Cc1ccccc1)NC(=O)CC(NNC(=O)[C@H](Cc1ccc(OC)c(OC)c1)NC(=O)Cc1cccc(Oc2ccccc2)c1)C(F)(F)F (mixture of isomers) | – | 72 µM | – | 85 µM | – | – | – | – | – | –
4 | COC(=O)[C@H](Cc1ccccc1)NC(=O)CC(NNC(=O)[C@H](CCCCNC(=O)OCc1ccccc1)NC(=O)OC(C)(C)C)C(F)(F)F (mixture of isomers) | inactive | – | – | – | – | – | – | inactive | – | –

Now from value to compound, other results behind:

Row | Activity [1] | IC50 [2] | Activity [3] | IC50 [4] | inhibition [5] | Activity [6] | Activity [7] | Activity [8] | IC50 [9] | SMILES | inhibition [10]
5 | inactive | 200 µM | inactive | – | – | – | – | – | – | COC(=O)[C@H](Cc1ccccc1)NC(=O)CC(NNC(=O)[C@H](CCCCNC(=O)OCc1ccccc1)NC(=O)Cc1cccc(Oc2ccccc2)c1)C(F)(F)F (mixture of isomers) | –
6 | – | 2.7 µM | – | 1.6 µM | – | inactive | inactive | – | 8.4 µM | COC(=O)[C@H](Cc1ccccc1)NC(=O)CC(NNC(=O)[C@H](CCCCN)NC(=O)Cc1cccc(Oc2ccccc2)c1)C(F)(F)F (mixture of isomers) | 20%
7 | – | – | inactive | – | – | – | – | inactive | – | COC(=O)[C@H](Cc1ccccc1)NC(=O)CC(NNC(=O)Cc1cccc(Oc2ccccc2)c1)C(F)(F)F (mixture of isomers) | –
